Results as given in PMC3320048 (Angiogenesis, 2011).
Where a SMILES comes first, the peptide text is derived from it. Bridges are numbered along the chain shown (N, C = ends). Where no end group is shown, it is not given here.

Assays:
[1] = tested on: neonatal human dermal fibroblasts (NHDF); test: LDH release in fibroblasts; type: cell-based; conditions: 150 μg/ml, 24 hours, 37°C
Summary of the method: (§1)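 Cells were grown at 37°C in humidified 5% CO2 and treated at about 50% confluence. Test compound (2 mg/ml stock in H2O) was added at 150 μg/ml in 2% FBS for 24 h at 37°C. LDH release was read with a commercial kit and normalised to background death in untreated cells. 0.1% (v/v) Triton X-100 defined maximal release.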

[2] = tested on: proliferating HUVEC; test: Cytotoxicity assay; type: cell-based
[3] = tested on: DU145 subcutaneous xenografts; test: DU145 tumor treatment study; type: in vivo, mice; conditions: 300 μg i.p. 3x/week
Summary of the method: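 Male athymic nude mice carried 2-week-old subcutaneous DU145 flank xenografts averaging 40 mm3 at the start. They received carrier or test compound (300 μg) intraperitoneally three times per week. Tumour volume was measured with calipers at each treatment time point, and mice were weighed on day 15. Groups were compared by unpaired two-tailed t test or one-way ANOVA with Tukey post hoc test.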

[4] = tested on: human bladder epithelial cells (HBEC); test: LDH release in epithelial cells; type: cell-based; conditions: 150 μg/ml, 24 hours, 37°C
Summary of the method: as §1

[5] = target: CLIC1 (Homo sapiens, UniProt O00299); test: Saturation binding assay
Summary of the method: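 Copper-coated microtiter wells were coated with 2 μg/ml purified His-tagged human CLIC1. Wells were incubated 1 h at room temperature with varying concentrations of carboxyfluorescein-labelled peptide in TBS with 200 mM n-octyl-β-D-glucoside and 1 mM CaCl2. After TBS washes, fluorescence was read at ex 485/em 520. Signal from His-tagged nucleolin-coated wells was subtracted as non-specific binding. Kd was derived from the binding curves.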

[6] = tested on: HUVEC; test: Western blot of cytosolic fractions for LC3 and cathepsins; type: cell-based, human
Summary of the method: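 Cytosolic fractions came from treated HUVEC using a subcellular fractionation kit. Proteins were resolved by SDS-PAGE, blotted to PVDF and checked for equal loading with 0.05% Ponceau S. Blots were blocked in 5% milk or BSA, probed overnight at 4°C for cathepsin C, cathepsin D and LC3B, and detected by peroxidase secondary antibodies with ECL. Lysosomes were labelled with 100 nM LysoTracker Red for 1 h before paraformaldehyde fixation.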

[7] = tested on: HUVEC; test: Flow cytometry assay of CLIC1 cell surface expression in suspended HUVEC; type: cell-based, human; conditions: peptide 300 μM
[8] = tested on: fibrinogen; conditions: cited from earlier work
[9] = tested on: fibronectin; conditions: cited from earlier work

## CC[C@H](C)[C@@H]1NC(=O)[C@H](CC(C)C)NC(=O)CNC(=O)[C@@H](N)CSSC[C@@H](C(=O)O)NC(=O)[C@H](CCC(=O)O)NC(=O)[C@H](CC(N)=O)NC(=O)[C@H](CCCCN)NC(=O)[C@H](CCC(N)=O)NC(=O)[C@H]([C@@H](C)CC)NC1=O [CLT1] (H-CGLIIQKNEC-OH; disulfide 1-10)
[1]
  cytotoxicity in fibroblasts (LDH release): little effect
[2]; HUVEC cultured at 4°C versus 37°C, 150 μg/ml, 24 hours, LDH release
  CLT1-induced cytotoxicity at 4°C: protected endothelial cells from CLT1-induced cytotoxicity
[2]; HUVEC, CLIC1 siRNA versus control siRNA, 24 hours, LDH release
  cytotoxicity of CLT1 after CLIC1 knockdown: significantly reduced
[2]; HUVEC, LDH release over time
  earliest time at which cytotoxicity was detected: 3.5 h
[3]; day 15 of the treatment study
  body weight of the mice: remained unchanged
[4]
  cytotoxicity in epithelial cells (LDH release): little effect
[5]
  Kd: 10.2 µM

## CGLKIQKNEC (disulfide 1-10 (inferred)) [CLT1-IK1]
[6]; HUVEC cytosolic fractions, 7 hours, 7.5–75 μg/ml, immunoblot
  LC3-II conversion (autophagy marker): did not induce
[6]; HUVEC, 75 μg/ml 24 hours immunoblot, 10 μg/ml fluorescein-conjugated peptide, lysotracker
  lysosome dysfunction (cathepsin C and D leakage, lysotracker): did not induce

## CNAGESSKNC (disulfide 1-10 (inferred)) [CLT2, reference compound]
[3]; DU145 xenografts, n=12/treatment group
  tumor growth (tumor volume): no anti-angiogenic or anti-tumor effects

## GRGDSP [reference compound]
[7]
  effect on CLIC1 cell surface localization induced by CLT1-fibronectin co-aggregates: partially inhibited
[2]; HUVEC, peptide 300 μM, 24 hours, LDH release
  effect on cytotoxic function of CLT1: inhibited the cytotoxic function of CLT1

## anginex
[8]
  aggregate formation when mixed with fibrinogen: form large insoluble aggregates
[9]
  aggregate formation when mixed with fibronectin: form large insoluble aggregates

## GRADSP
[7]
  effect on CLIC1 cell surface localization induced by CLT1-fibronectin co-aggregates: not by an inactive peptide

## CO/C1=C\C(C)=C\[C@@H](C)[C@@H](O)[C@@H](C)C/C(C)=C/C=C/[C@H](OC)[C@@H]([C@@H](C)[C@@H](O)[C@H](C)[C@@]2(O)C[C@@H](O)[C@H](C)[C@@H](C(C)C)O2)OC1=O [bafilomycin A1, reference compound]
[2]; HUVEC, 20 nM bafilomycin A1 for 1 hour prior to CLT1 25 μg/ml for 24 hours
  effect of pretreatment on CLT1 cytotoxicity (LDH release): ameliorated cytotoxicity of CLT1
